In the library only some 1.8% were active in any assay of this set; here they are far more common.
M5 PAM = human M5 muscarinic receptor positive allosteric modulators, primary screen, CHO-K1 cells, Fluo-8 calcium fluorescence | CHO-K1 hM5, ACh EC20 PAM; 0% = ACh EC20, 100% = ACh EC100 | Muscarinic acetylcholine receptor M5 (Homo sapiens), P08912 | AID 624038, 2012 | 360,000 compounds, 0.3% hits | activation, % at 3 µM;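 active = activation above the run cutoff, the mean activation of all test compounds plus 3 SD, cut at about 18% in these data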
Target sequence (P08912 whole entry, looked up): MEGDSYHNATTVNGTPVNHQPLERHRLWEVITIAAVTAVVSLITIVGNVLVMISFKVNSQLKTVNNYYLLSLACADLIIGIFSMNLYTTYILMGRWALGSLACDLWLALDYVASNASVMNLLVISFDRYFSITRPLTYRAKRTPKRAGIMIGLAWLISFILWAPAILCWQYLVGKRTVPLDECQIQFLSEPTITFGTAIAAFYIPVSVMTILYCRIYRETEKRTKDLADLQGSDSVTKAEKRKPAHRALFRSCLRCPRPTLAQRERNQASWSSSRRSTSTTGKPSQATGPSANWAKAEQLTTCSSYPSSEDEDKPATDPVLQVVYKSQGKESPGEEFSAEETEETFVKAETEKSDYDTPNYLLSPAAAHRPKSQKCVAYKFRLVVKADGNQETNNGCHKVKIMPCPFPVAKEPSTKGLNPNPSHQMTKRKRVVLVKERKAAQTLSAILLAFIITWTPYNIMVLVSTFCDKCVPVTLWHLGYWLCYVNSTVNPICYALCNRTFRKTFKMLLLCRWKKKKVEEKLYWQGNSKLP
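Assay system: CHO-K1 hM5 cells / Incubation: Fluo-8 loading 80 min at 37 °C plus 30 min room temperature / Technique: Fluo-8 calcium dye fluorescence, kinetic read / Repeats: single replicate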
M4 antag = human M4 muscarinic receptor antagonists, primary screen, CHO cells, Fluo-8 calcium fluorescence; Muscarinic acetylcholine receptor M4 (Homo sapiens), P08173; CHO-hM4 cells, ACh EC80; inhibition, % at 3 µM; 360,000 compounds, 0.73% hits; AID 624125, 2012;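 active = inhibition above its plate's cutoff, the mean inhibition of sample wells plus 3 SD, cut at about 27% in these data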
M4 PAM = human M4 muscarinic receptor positive allosteric modulators, primary screen, CHO-K1 cells, Fluo-8 calcium fluorescence; CHO-K1 hM4/Gqi5, ACh EC20; 0% = ACh EC20, 100% = maximal ACh; activation, % at 3 µM; 360,000 compounds, 0.4% hits;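 active = activation above its plate's cutoff, the mean activation of sample wells plus 3 SD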
M5 antag = human M5 muscarinic receptor antagonists, primary screen, CHO cells, Fluo-8 calcium fluorescence. Muscarinic acetylcholine receptor M5 (Homo sapiens), P08912. CHO-hM5 cells, ACh EC80. inhibition, % at 3 µM. 360,000 compounds, 0.59% hits. AID 624040, 2012;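 active = inhibition above a per-plate cutoff, the mean of that plate's test compounds plus 3 SD, cut at about 27% in these data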
CHRM5 agonist = human M5 muscarinic receptor agonists, primary screen, CHO-K1 cells, Fluo-8 calcium fluorescence | CHO-K1 hM5 cells; 0% DMSO wells, 100% maximal acetylcholine response | activation, % at 3 µM | 360,000 compounds, 0.19% hits;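 active = activation above the run's mean over test compounds plus 3 SD, cut at about 23% in these data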;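 note: signal is peak over basal fluorescence ratio across the kinetic read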
CHRM4 agonist = human M4 muscarinic receptor agonists, primary screen, CHO-K1 cells, Fluo-8 calcium fluorescence. Muscarinic acetylcholine receptor M4 (Homo sapiens), P08173. CHO-K1 hM4/Gqi5; vehicle 0%, full acetylcholine response 100%. activation, % at 3 µM. 360,000 compounds, 0.14% hits;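 active = activation above the run mean over all test wells plus 3 SD, cut at about 32% in these data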;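 note: peak over basal fluorescence ratio per well then scaled between controls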
Hits are given with their value; . = inactive.

SMILES	M5 PAM	M4 antag	M4 PAM	M5 antag	CHRM5 agonist	CHRM4 agonist
O=C(CSc1nnc(Cn2nnc3ccccc32)o1)N(Cc1ccc(F)cc1)c1ccccc1	.	.	.	37	.	.
COc1ccc(NC(=O)C2CCCNC2)cc1OCC(C)C (stereo not given)	.	.	.	.	.	.
CN(C)CCCN(C(=O)c1ccc(C(=O)c2ccccc2)cc1)c1nc2cc3c(cc2s1)OCCO3	.	.	.	28	.	.
Cc1ccc(C(=O)NCC(=O)OCCCn2c(=O)[nH]c3ccccc32)cc1C	.	.	.	.	.	.
Cc1cc(C)cc(N(CCC#N)C(=O)CSc2nc3ccccc3c(=O)[nH]2)c1	.	.	.	.	.	.
COCCNS(=O)(=O)c1ccc2c(c1)C(=NO)c1cc(S(=O)(=O)NCCOC)ccc1-2	.	.	.	.	.	.
CCCCNC(=O)C1(C)CCC(=O)N1CCc1c[nH]c2ccccc12 (stereo not given)	.	.	.	.	.	.
CCOc1ccc(/C=C/C2=Cc3c(sc(NC(=O)CSc4n[nH]c(N)n4)c3C#N)C(C)(C)C2)cc1	.	47	.	.	.	.
CCC(C)c1ccccc1NC(=O)COc1ccc(-n2cnnn2)cc1 (stereo not given)	.	.	20.4	.	.	.
CCCCNS(=O)(=O)c1ccc(NC(=O)Cc2ccccc2[N+](=O)[O-])cc1	.	.	.	.	.	.
CC(=O)Nc1ccc(C(=O)OCC(=O)Nc2ccc(N3CCOCC3)cc2)cc1	.	.	.	.	.	.
CN(C)c1nc(Cl)nc(N(C#N)CCOc2ccccc2)n1	.	.	.	.	.	.
Cc1cccc(NC(=O)CSCC(=O)NNC(=O)c2ccoc2C)c1	.	.	23	.	.	.
O=C(Nc1cccc(C(=O)O)c1)/C(=C/c1ccc2c(c1)OCO2)NC(=O)c1cccc(Br)c1	.	.	.	28	.	.
Cc1sc2nc(C3CC3)nc(N3CCN(C(=O)c4ccc(Cl)cc4)CC3)c2c1C	.	.	37	.	.	.
OC[C@@H]1CN(Cc2ccccc2)C[C@H](n2cnc3c(N4CCN(c5ccccc5)CC4)ncnc32)O1	.	.	.	.	.	.
Nn1c(SCc2cccc(Br)c2)nnc1-c1cccnc1	19	.	.	.	.	.
CC(Oc1ccc(Br)cc1)C(=O)Nc1ccc(S(=O)(=O)N(C)C2CCN(C)CC2)cc1 (stereo not given)	.	31.4	.	.	61.9	95.9
S=C(NCc1ccc(Cl)cc1)Nc1ccc(Cl)cc1Cl	.	.	.	.	.	.
CCOC(=O)c1ccc(CNCc2ccccc2)cc1	.	40	.	.	.	.
O=S1(=O)Nc2c(ccc3cccnc23)-c2ccccc21	.	30	.	31	.	.
NC(=O)c1nsc(C(=O)N(c2cccc(F)c2)C(C(=O)NC2CCCC2)c2ccc(O)cc2)c1N (stereo not given)	.	.	.	.	.	.
CC(C(=O)Nc1ccc2c(c1)OCCO2)N1Cc2ccccc2C1=O (stereo not given)	.	.	.	.	.	.
CCOC(=O)N1CCC(N(CCN(C)C)C(=S)Nc2ccccc2OCC)CC1	38	.	.	.	.	.
COc1ccc(N2C(=O)c3cccc4c(N(C)CCO)ccc(c34)C2=O)cc1	.	.	.	.	24	.
SMILES	M5 PAM	M4 antag	M4 PAM	M5 antag	CHRM5 agonist	CHRM4 agonist
CCN(CC(=O)Nc1ccc2c(c1)OCCO2)C(=O)/C=C/c1ccc(OC)cc1OC	.	.	.	.	.	.
CNC(=S)N(C1=NCC(c2ccc([N+](=O)[O-])cc2)S1)c1ccccc1 (stereo not given)	.	.	.	.	.	.
COCCNc1oc(COc2cccc(C)c2)nc1C#N	24	.	.	.	.	.
CN(C)CC/C=C1\c2ccccc2Sc2ccc(Cl)cc21	.	98	.	100	.	.
CN1CCC(N2CCN(C3CN(CCc4ccccc4)S(=O)(=O)C3)CC2)CC1 (stereo not given)	.	.	.	.	.	.
COc1ccc(-c2cc(C(=O)N3CCN(c4ccccc4F)CC3)c3ccccc3n2)c(OC)c1	.	.	.	36.0	.	.
COc1cc(Cl)c(C)cc1NC(=O)CCCn1c(=O)oc2ccccc21	.	.	30	.	.	.
COc1ccc([N+](=O)[O-])c(S(=O)(=O)c2ccccc2)n1	.	29.6	.	.	.	.
O=C(Nc1ccccc1-c1ccccc1)NC1CC2CCCC(C1)N2CCc1ccccc1 (stereo not given)	.	29.4	.	.	.	.
Cc1ccc(NC(=S)NCC2CCCO2)cc1 (stereo not given)	.	.	26	.	.	.
COc1cc(OC)c(/C=N/NC(=O)Cn2nc([N+](=O)[O-])cc2C)c(OC)c1	.	.	12	.	.	.
O=C(C(=O)N(Cc1ccccc1)Cc1ccccc1)c1c(-c2ccccc2)[nH]c2ccccc12	.	31	.	.	.	.
Fc1cccc(NC(=S)NC2CCCCCCC2)c1	.	.	.	27	.	.
CC1CCCN(CC(O)CN)C1 (stereo not given)	.	.	.	.	.	.
Cc1c(NS(=O)(=O)c2cccc(C(=O)N3CCC(C(N)=O)CC3)c2)c(=O)n(-c2ccccc2)n1C	.	.	32	.	.	.
COCCN(C(=O)Cc1coc2cc(C)c(C)cc12)c1c(N)n(Cc2ccccc2)c(=O)[nH]c1=O	.	.	.	100	.	.
Cc1cccc(NC(=O)CSc2nncn2N)c1C	.	.	.	.	.	.
COc1ccccc1NC(=O)Nc1nc(C(N)Cc2ccccc2)cs1 (stereo not given)	.	.	.	.	.	.
O=C(Nc1cccc(C(F)(F)F)c1)Nc1ccc(N2CCCC2)c(S(=O)(=O)Nc2ccccc2Cl)c1	.	.	.	27.8	.	.
Cc1cccc(C)c1-n1c(C)cc(/C=N\Nc2ccc([N+](=O)[O-])cn2)c1C	.	35	.	.	.	.
CCOc1ccccc1NC(=O)Nc1ccc(Br)cc1C	.	.	.	.	.	.
CCOc1ccccc1CNC(=O)Cn1ccc2cc(S(=O)(=O)N3CCC(C)CC3)ccc21	.	.	.	.	.	.

Bioassay records deposited in PubChem by The Scripps Research Institute Molecular Screening Center.
